E-selectin induc – induces E-selectin expression in human endothelial cells; activation, % at 7.58 µM; hit rate 0.37% among 260,000; HUVEC E-selectin immunofluorescence imaging; normalized: neutral wells 0, TNF-alpha wells 100; P16581;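 active = mean E-selectin-positive cell signal at least 10% of the positive control, reached in at least 60% of replicates, without over 20% cell loss; inconclusive = no rule given, readout overlaps actives, possibly toxicity-flagged; inactive = the rest, including those meeting only one limit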
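Read-out: % PE-positive cells | Test system: HUVEC | Doses: One compound dose added by pin transfer | Buffer or medium: EGM-2 over gelatin coat | Signal: Immunofluorescence imaging | Benchmarks: TNF-alpha, DMSO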
FGF22 binding – FGF22 (human) thermal shift binding; Q9HCT0; recombinant FGF22 thermal shift, SYPRO orange fluorescence; percent of sucrose octasulfate shift, DMSO zero; activity (Tm shift, normalised), % at 9.99 µM; hit rate 1.5% among 340,000;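 active = mean Tm shift, scaled 0 neutral to 100 positive control, at about 1.3% or above, every replicate too, limit read from the data; inconclusive = no clear call, values can overlap the other calls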
Target sequence (Q9HCT0 whole entry, looked up): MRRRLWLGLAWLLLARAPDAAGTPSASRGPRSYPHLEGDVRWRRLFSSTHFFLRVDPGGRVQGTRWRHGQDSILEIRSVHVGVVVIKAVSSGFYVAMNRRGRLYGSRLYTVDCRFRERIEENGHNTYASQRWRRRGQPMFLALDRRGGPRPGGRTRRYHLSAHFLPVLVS
Statin myotox sup – suppressors of simvastatin-induced myotoxicity in C2C12 myotubes | hit rate 0.78% among 330,000 | ATP luminescence, 48 h; scaled: DMSO 0, geranylgeraniol control 100 | rescue of ATP level, % at 7.49 µM;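 active = mean ATP rescue above about 67%, or every replicate alone reaching that limit, limit read from the data, passing the limit was not always enough; inconclusive = no clear call, values can overlap the other calls; inactive = mean under the limit and some replicate under it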;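 note: myotubes were challenged with 10 µM simvastatin during compound exposure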
PglD DTNB – PglD (C. jejuni) enzyme inhibition; hit rate 0.098% among 360,000; purified PglD enzyme, DTNB colorimetric CoA detection; inhibition, % at 12.5 µM; in the data active = inhibition above about 16%, passing the limit was not always enough; inconclusive = no clear call, values can overlap the other calls
Xi reactivation – X-chromosome reactivation activator; XiGFP mouse fibroblasts, % GFP-positive cells imaging, 3 d; cells co-treated with 5-aza-dC sensitizer; scaled so ellipticine positive control = 100%; activation, % at 7.58 µM; hit rate 0.055% among 360,000; AID 743238;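 active = mean normalized replicate activation at least 10% and every replicate at or above 10%; inconclusive = only one of the two criteria met; inactive = mean below 10% and not all replicates reach 10%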
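System: 68-5-11 XiGFP fibroblast line | Buffer or medium: DMEM containing 5-aza-dC | Compound: Single point | Times: Compounds 3 days, fix/stain 15 min at room temperature | Benchmarks: Positive control ellipticine, 6 µM final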
DENV2 CPE rescue – inhibitors of DENV2 cytopathic effect; DENV2-infected cells, cytopathic effect rescue, plate reader; CPE inhibition, % at 9.99 µM; hit rate 1.7% among 350,000; AID 651640; in the data active = CPE inhibition above about 20%, passing the limit was not always enough; inconclusive = no clear call, values can overlap the other calls; tested in BHK-21 cells
A number is an active result; 0 = inactive; ? = inconclusive; - = not tested or not shown; ! = a repeat was not active. In the library only some 3.3% were active in any assay of this set; here they are far more common.

SMILES	E-selectin induc	FGF22 binding	Statin myotox sup	PglD DTNB	Xi reactivation	DENV2 CPE rescue
C/C(=N\Nc1nc(C)cc(=O)[nH]1)C1CC1	0	0	-	0	0	?
O=C1c2ccccc2C(=O)c2cc(N3CCCCC3)ccc21	0	-	0	0	0	0
O=C(CCCc1ccccn1)c1cccc2ccccc12	0	0	0	0	0	0
C[C@@H]1CCCCO[C@@H](CN(C)C(=O)Nc2cccc3ccccc23)[C@H](C)CN([C@H](C)CO)C(=O)c2cc(NC(=O)CCC(F)(F)F)ccc2O1	0	0	-	0	0	99
O=C1CSC(=Nc2ccccc2)N1	-	-	94.9	0	-	-
C#Cc1ccc([C@H]2C=C(C(=O)OCC=C)O[C@@H](OCC)[C@@H]2CCCO)cc1	0	0	0	0	0	49!
COC(=O)C[C@H]1C[C@H]2c3cc(NC(=O)C4CCOCC4)ccc3O[C@H]2[C@H](CO)O1	-	0	0	0	0	46
COc1ccc(NC(=O)Nc2ccc3c(c2)C(=O)N([C@H](C)CO)C[C@@H](C)[C@@H](CN(C)S(=O)(=O)c2cn(C)cn2)O3)cc1	0	0	-	0	0	0
CN1c2ccc(C3=CCCCC3)cc2[C@H]2[C@H](CCN2C(=O)C2CC2)[C@@H]1CO	-	-	-	-	-	46
CCN(CC)CC(=O)Nc1sc(C)cc1C(=O)c1ccccc1	0	0	0	0	0	0
NCC[C@@H]1CC[C@@H](NS(=O)(=O)c2ccc(Cl)cc2)[C@@H](CO)O1	0	0	0	0	0	0
O=C(C1CCOCC1)N1C[C@H]2[C@@H](c3ccccc31)[C@@H](CO)N2C(=O)c1ccccc1	0	0	0	0	0	96.8
Cc1cc(=O)[nH]c(SCC(=O)Nc2ccc(F)cc2)c1C#N	-	0	-	0	0	-
C[C@@H]1CCCCO[C@H](CN(C)C)[C@@H](C)CN([C@@H](C)CO)C(=O)c2cc(NS(=O)(=O)c3cccs3)ccc2O1	0	0	-	0	0	0
CCC(=O)Nc1ccc2c(c1)OC[C@@H](C)N(C(=O)c1ccccc1F)C[C@H](C)[C@@H](OC)CN(C)C2=O	0	0	0	0	0	0
C[C@@H]1CN([C@@H](C)CO)C(=O)c2cccc(NS(=O)(=O)c3ccc(Cl)cc3)c2O[C@H]1CN(C)C(=O)Nc1ccc(C(F)(F)F)cc1	0	0	0	0	0	0
C[C@H](CO)N1C[C@H](C)[C@@H](CN(C)Cc2ccc(-c3ccccc3)cc2)Oc2ccc(NC(=O)c3ccncc3)cc2CC1=O	0	0	124	0	0	0
COCCOC(=O)N1C(=O)[C@@]2(c3cc(C#CC4(O)CCCCCC4)ccc31)[C@H](c1ccc(OCCO)cc1)N1[C@H](c3ccccc3)[C@H](c3ccccc3)OC(=O)[C@H]1[C@@H]2C(N)=O	-	0	-	0	-	69
Cc1cccc(-c2noc(Cc3ccc(Cl)cc3)n2)c1	-	-	121.0	0	-	-
Cc1cc2c(c(=O)n1CCN(C)C)C(c1ccccc1Br)C(C#N)=C(N)O2 (stereo not given)	-	-	90	-	-	-
Cc1cccc(C)c1NC(=O)CN1CCN(C(=O)c2cc(C3CC3)nn2-c2ccccc2)CC1	0	0	0	0	0	81
C[C@@H]1CN([C@H](C)CO)C(=O)c2cc(NC(=O)Nc3ccc(F)cc3)ccc2O[C@H]1CN(C)Cc1ccc(C(=O)O)cc1	0	0	0	0	0	0
CC1=CC(C)(C)Nc2ccccc21	-	0	0	0	-	28
COc1ccc(N2CCN(C(=O)CSc3ccc(C)cc3)CC2)cc1	0	44	-	-	0	0
CC(=O)N(CCCCl)C(C#N)c1ccccc1 (stereo not given)	-	44	-	-	0	0
SMILES	E-selectin induc	FGF22 binding	Statin myotox sup	PglD DTNB	Xi reactivation	DENV2 CPE rescue
CCC(C)N(C(=O)CSc1ccc(NC(C)=O)cc1)C1CCS(=O)(=O)C1 (stereo not given)	0	43.4	-	-	0	0
CN1C[C@H]2[C@@H](c3ccccc31)[C@@H](CO)N2C(=O)C1CC1	0	0	0	0	0	0
O=C(Nc1ccccc1F)N1CC(=O)N2[C@@H](CO)[C@@H](c3ccc(C#Cc4ccccc4)cc3)[C@@H]2C1	0	-	-	-	0	0
COc1ccccc1NC(=S)N1CCCCCC1	65	0	-	0	0	0
Cc1noc(C)c1S(=O)(=O)N(C)C[C@@H]1OCCCC[C@H](C)Oc2ccc(NC(=O)Nc3ccc(C(F)(F)F)cc3)cc2C(=O)N([C@H](C)CO)C[C@@H]1C	0	0	-	0	0	0
CCC1=C(OC(=O)N(CC)CC)N2C(=O)OC(=NCC3CC3)[C@]2(C)[C@H]2C1=CC[C@H]1C(=O)NC(=O)[C@H]12	0	0	0	0	0	46
O=C(Nc1ccc2c(c1)OCCO2)c1cccc2nc3ccccc3nc12	-	-	73.9	0	-	-
O=C(N/N=C\c1ccccn1)c1ccccc1O	-	44	-	-	0	0
O=C(Nc1cc(F)ccc1F)N[C@H]1CC[C@@H](CCn2cc(C3CCCC3)nn2)O[C@H]1CO	0	-	-	-	0	0
C[C@@H]1CN([C@@H](C)CO)C(=O)c2cc(NS(=O)(=O)c3cccs3)ccc2O[C@@H](C)CCCCO[C@H]1CN(C)S(=O)(=O)c1cn(C)cn1	0	0	0	0	0	31
CCCNC(=O)C[C@@H]1CC[C@@H]2[C@H](COC[C@H](O)CN2C(=O)Nc2cccc(Cl)c2)O1	0	0	0	0	0	0
C[C@@H]1CN([C@H](C)CO)S(=O)(=O)c2ccc(C#Cc3ccccc3)cc2O[C@H]1CN(C)S(C)(=O)=O	0	0	0	0	0	0
